Results taken from ChEMBL document CHEMBL3286129, “Optimization of peptidomimetic boronates bearing a P3 bicyclic scaffold as proteasome inhibitors” (Eur J Med Chem, 2014).
Activity calls are given as the source filed them. The rule behind the calls is not given here.

Experiments:
NCI-H460 = assay: Growth inhibition of human NCI-H460 cells; format: functional
NCI-H522 = assay: Growth inhibition of human NCI-H522 cells; format: functional
COLO 205 = assay: Growth inhibition of human COLO205 cells; format: functional
HT-29 = assay: Growth inhibition of human HT-29 cells; format: functional
KM12 = assay: Growth inhibition of human KM12 cells; format: functional
SF-268 = assay: Growth inhibition of human SF268 cells; format: functional
[1] = Growth inhibition of human SF295 cells; format: functional; details: SF-295
[2] = Growth inhibition of human SF539 cells; format: functional
U-251 = assay: Growth inhibition of human U251 cells; format: functional
[3] = Growth inhibition of human LOXIMVI cells; format: functional; details: LOX IMVI
Malme-3M = assay: Growth inhibition of human MALME-3M cells; format: functional
M14 = assay: Growth inhibition of human M14 cells; format: functional
SK-MEL-2 = assay: Growth inhibition of human SK-MEL-2 cells; format: functional
SK-MEL-5 = assay: Growth inhibition of human SK-MEL-5 cells; format: functional
[4] = Growth inhibition of human UACC257 cells; format: functional
[5] = Growth inhibition of human OVCAR3 cells; format: functional; details: OVCAR-3
[6] = Growth inhibition of human OVCAR4 cells; format: functional
[7] = Growth inhibition of human OVCAR8 cells; format: functional
SK-OV-3 = assay: Growth inhibition of human SKOV3 cells; format: functional
786-0 = assay: Growth inhibition of human 786-0 cells; format: functional
ACHN = assay: Growth inhibition of human ACHN cells; format: functional
[8] = Growth inhibition of human RXF393 cells; format: functional
PC-3 = assay: Growth inhibition of human PC3 cells; format: functional
MCF7 = assay: Growth inhibition of human MCF7 cells; format: functional
T47D = assay: Growth inhibition of human T47D cells; format: functional
[9] = molecular target: Proteasome Macropain subunit (Homo sapiens) (UniProt P49721); assay: Inhibition of trypsin-like activity of 20S proteasome in human erythrocytes using Boc-Leu-Arg-Arg-AMC as substrate by fluorescence assay; format: cell-based
Method in brief: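 Human 20S proteasome 0.0025 mg/mL at 30 °C in 50 mM Tris pH 7.4, 50 mM NaCl, 0.5 mM EDTA, 0.03% SDS, 7.5% DMSO. Varied inhibitor concentrations; AMC release monitored continuously for 10 min, ex 380/em 460 nm. Ki derived from progress-curve IC50 fit.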

Chymotrypsinogen A = Chymotrypsinogen A (Bos taurus, UniProt P00766); assay: Inhibition of bovine pancreatic alpha-chymotrypsin using Suc-Leu-Leu-Val-Tyr-AMC as substrate by fluorescence assay
Method in brief: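 Enzyme incubated at 20 °C in 50 mM Tris pH 8.0, 100 mM NaCl, 5 mM EDTA, 7.5% DMSO with varied inhibitor concentrations. Substrate hydrolysis followed for 10 min. Ki from progress curves; mean of three determinations.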

[10] = Cytotoxicity against human leukemia cells assessed as cell growth at 10 uM relative to control; format: functional; details: read-out: Activity
Method in brief: (§1)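 Single-concentration screen against a panel of human cancer cell lines. Each value is the mean percent growth across the cell lines of that tumour subpanel.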

[11] = Cytotoxicity against human NSCLC cells assessed as cell growth at 10 uM relative to control; format: functional; details: read-out: Activity; method in brief: as §1
[12] = Cytotoxicity against human colon cancer cells assessed as cell growth at 10 uM relative to control; format: functional; details: Cancer cell lines, read-out: Activity; method in brief: as §1
[13] = Cytotoxicity against human ovarian cancer cells assessed as cell growth at 10 uM relative to control; format: functional; details: Cancer cell lines, read-out: Activity; method in brief: as §1
[14] = Cytotoxicity against human renal cancer cells assessed as cell growth at 10 uM relative to control; format: functional; details: Cancer cell lines, read-out: Activity; method in brief: as §1
[15] = Cytotoxicity against human prostate cancer cells assessed as cell growth at 10 uM relative to control; format: functional; details: Cancer cell lines, read-out: Activity; method in brief: as §1
[16] = Cytotoxicity against human breast cancer cells assessed as cell growth at 10 uM relative to control; format: functional; details: Cancer cell lines, read-out: Activity; method in brief: as §1
CCRF-CEM = assay: Growth inhibition of human CCRF-CEM cells; format: functional
HL-60(TB) = assay: Growth inhibition of human HL-60(TB) cells; format: functional
K562 = assay: Growth inhibition of human K562 cells; format: functional
[17] = Growth inhibition of human MOLT4 cells; format: functional
RPMI-8226 = assay: Growth inhibition of human RPMI8226 cells; format: functional
HOP-62 = assay: Growth inhibition of human HOP62 cells; format: functional
NCI-H23 = assay: Growth inhibition of human NCI-H23 cells; format: functional
[18] = read-out: LC50 (the source's name)

Chain of Proteasome Macropain subunit (Homo sapiens) (P49721 whole entry): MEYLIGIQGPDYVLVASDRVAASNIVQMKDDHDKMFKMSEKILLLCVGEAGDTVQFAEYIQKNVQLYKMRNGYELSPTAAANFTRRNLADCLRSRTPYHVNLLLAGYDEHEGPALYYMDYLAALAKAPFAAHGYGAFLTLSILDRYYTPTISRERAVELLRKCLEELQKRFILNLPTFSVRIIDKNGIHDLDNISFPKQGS

Molecule `CC(C)C[C@H](NC(=O)CCn1ccc2ncccc2c1=O)B(O)O` has a GI50 (NCI-H460) of 36.2 µM, an LC50 (NCI-H460) of over 100 µM and a TGI (NCI-H460) of over 100 µM. It also gave a GI50 (NCI-H522) of 4.66 µM, an LC50 (NCI-H522) of over 100 µM and a TGI (NCI-H522) of 21.7 µM. The GI50 (COLO 205) was 10 µM, the TGI (COLO 205) was over 100 µM and the CC50 (COLO 205; [18]) was over 100 µM. It also gave a GI50 (HT-29) of 6.77 µM, an LC50 (HT-29) of over 100 µM and a TGI (HT-29) of over 100 µM. For the same molecule, the GI50 (KM12) was 17 µM, the LC50 (KM12) was over 100 µM and the TGI (KM12) was 49.6 µM. It also gave a GI50 (SF-268) of 14.7 µM, an LC50 (SF-268) of over 100 µM and a TGI (SF-268) of over 100 µM. It also gave a GI50 [1] of 8.92 µM, an LC50 [1] of over 100 µM and a TGI [1] of 36 µM. It also gave a GI50 ([2]; SF-539) of 2.76 µM, a TGI ([2]; SF-539) of 8.38 µM and a CC50 ([2]; SF-539, read-out: LC50 (the source's name)) of over 100 µM. The GI50 (U-251) was 33 µM, the TGI (U-251) was over 100 µM and the CC50 (U-251; [18]) was over 100 µM. For the same molecule, the GI50 [3] was 6.37 µM, the TGI [3] was 28.4 µM and the CC50 [3, 18] was over 100 µM. It also gave a GI50 (Malme-3M) of 5.12 µM, a TGI (Malme-3M) of 62.2 µM and a CC50 (Malme-3M; [18]) of over 100 µM. For the same molecule, the GI50 (M14) was 4.11 µM, the LC50 (concentration killing 50% of cells) (M14) was 97.9 µM and the TGI (M14) was 22.3 µM. It also gave a GI50 (SK-MEL-2) of 18.3 µM, an LC50 (SK-MEL-2) of over 100 µM and a TGI (SK-MEL-2) of over 100 µM. For the same molecule, the GI50 (SK-MEL-5) was 4.03 µM, the LC50 (concentration killing 50% of cells) (SK-MEL-5) was over 100 µM and the TGI (SK-MEL-5) was 22.1 µM. It also gave a GI50 ([4]; UACC-257) of 10.1 µM, a TGI ([4]; UACC-257) of 47 µM and a CC50 ([4]; UACC-257, read-out: LC50 (the source's name)) of over 100 µM. It also gave a GI50 [5] of 4.65 µM, an LC50 (concentration killing 50% of cells) [5] of over 100 µM and a TGI [5] of 31.9 µM. For the same molecule, the GI50 ([6]; OVCAR-4) was 28.4 µM, the TGI ([6]; OVCAR-4) was over 100 µM and the CC50 ([6]; OVCAR-4, read-out: LC50 (the source's name)) was over 100 µM. The GI50 ([7]; OVCAR-8) was 37.5 µM, the TGI ([7]; OVCAR-8) was over 100 µM and the CC50 ([7]; OVCAR-8, read-out: LC50 (the source's name)) was over 100 µM. It also gave a GI50 (SK-OV-3) of over 100 µM, an LC50 (SK-OV-3) of over 100 µM and a TGI (SK-OV-3) of over 100 µM. The GI50 (786-0) was 7.94 µM, the TGI (786-0) was over 100 µM and the CC50 (786-0; [18]) was over 100 µM. It also gave a GI50 (ACHN) of 9.15 µM, a TGI (ACHN) of over 100 µM and a CC50 (ACHN; [18]) of over 100 µM. For the same molecule, the GI50 ([8]; RXF 393) was 3.29 µM, the TGI ([8]; RXF 393) was 14.3 µM and the CC50 ([8]; RXF 393, read-out: LC50 (the source's name)) was 54.2 µM. It also gave a GI50 (PC-3) of 41.4 µM, a TGI (PC-3) of over 100 µM and a CC50 (PC-3; [18]) of over 100 µM. The GI50 (MCF7) was 3.61 µM, the TGI (MCF7) was over 100 µM and the CC50 (MCF7; [18]) was over 100 µM. The GI50 (T47D) was 4.67 µM, the TGI (T47D) was over 100 µM and the CC50 (T47D; [18]) was over 100 µM. For the same molecule, the inhibition [9] was “inactive”, the Ki (Chymotrypsinogen A) was “Not Active” and the growth at 10 µM [10] was 34.8%. For the same molecule, the growth at 10 µM [11] was 80.3%, the growth at 10 µM [12] was 78.1% and the growth at 10 µM [13] was 84.2%. It also gave a growth at 10 µM [14] of 76.1%, a growth at 10 µM [15] of 98.5% and a growth at 10 µM [16] of 68%. It also gave a GI50 (CCRF-CEM) of 2.35 µM, a TGI (CCRF-CEM) of over 100 µM and a CC50 (CCRF-CEM; [18]) of over 100 µM. The GI50 (HL-60(TB)) was 6.88 µM, the TGI (HL-60(TB)) was over 100 µM and the GI50 (K562) was 17.2 µM. It also gave a TGI (K562) of over 100 µM, a CC50 (K562; [18]) of over 100 µM and a GI50 ([17]; MOLT-4) of 3.3 µM. For the same molecule, the TGI ([17]; MOLT-4) was over 100 µM, the CC50 ([17]; MOLT-4, read-out: LC50 (the source's name)) was over 100 µM and the GI50 (RPMI-8226) was 3.22 µM. It also gave a TGI (RPMI-8226) of over 100 µM, a CC50 (RPMI-8226; [18]) of over 100 µM and a GI50 (HOP-62) of 29.8 µM. The TGI (HOP-62) was over 100 µM, the CC50 (HOP-62; [18]) was over 100 µM and the GI50 (NCI-H23) was 25.4 µM. The TGI (NCI-H23) was over 100 µM and the CC50 (NCI-H23; [18]) was over 100 µM.
